Test results taken from ChEMBL document CHEMBL1221307, “Substituted 2H-isoquinolin-1-ones as potent Rho-kinase inhibitors: part 2, optimization for blood pressure reduction in spontaneously hypertensive rats” (Bioorg Med Chem Lett, 2010).

Assays:
Format in all cases: ADME, organism-based
[1] = Oral bioavailability in rat at 10 mg/kg; conditions: in vivo
Method in brief: (§1)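 Rats given 0.5 mg/kg iv and 10 mg/kg po. The iv plasma values are the mean from three rats; the po plasma values come from a single rat.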

[2] = AUC in rat at 10 mg/kg, po; set-up: dose 10 mg/kg, route oral; conditions: plasma; method in brief: as §1
[3] = AUC in rat at 0.5 mg/kg, iv; set-up: dose 0.5 mg/kg, route intravenous; conditions: plasma; method in brief: as §1

| SMILES | bioavailability [1] | AUC [2] | AUC [3] |
| --- | --- | --- | --- |
| CN1CCC(C(=O)Nc2cc3cc[nH]c(=O)c3cc2Cl)CC1 | 70% | 1780 ng·h/mL | 127 ng·h/mL |
| O=C(Nc1cc2cc[nH]c(=O)c2cc1Cl)C1CCNCC1 | 4.4% | 141 ng·h/mL | 161 ng·h/mL |
| N[C@H]1CC[C@@H](C(=O)Nc2cc3cc[nH]c(=O)c3cc2Cl)CC1 | 20% | 338 ng·h/mL | 119 ng·h/mL |
